Measured values taken from ChEMBL document CHEMBL4145685, “Development of Second-Generation CDK2 Inhibitors for the Prevention of Cisplatin-Induced Hearing Loss” (J Med Chem, 2018).
pEC50, pIC50: −log10 of the molar value. Activity calls are given as the source filed them. No cut-off for these calls is given here.

Columns and labels:
[1] = molecular target: Glycogen synthase kinase-3 alpha (Homo sapiens) (UniProt P49840); test: Inhibition of human full length GSK3alpha expressed in bacterial expression system at 1 uM
Method in brief: (§1)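 Competition binding screen at 1 μM over a 468-kinase panel. Kinases were T7-phage-tagged (grown in E. coli BL21-derived host) or produced in HEK-293 cells with DNA tags. They bound to immobilized biotinylated ligand beads with compound for 1 h at room temperature in SeaBlock/PBS/Tween/DTT buffer. Eluted kinase was quantified by qPCR.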

[2] = Protection against cisplatin-induced cell death in neonatal mouse HEI-OC1 cells assessed as reduction in caspase-3/7 activity; type: functional; conditions: for pEC50: Mus musculus, HEI-OC1, read-out: EC50
[3] = system: Spiral organ of cochlea; test: Protection against cisplatin-induced toxicity in P3 mouse cochlear explants assessed as increase in outer hair cell count incubated for 24 hrs by phalloidin staining based confocal microscopy; type: functional, tissue-based
[4] = molecular target: Glycogen synthase kinase-3 beta (Homo sapiens) (UniProt P49841); test: Inhibition of human full length GSK3beta expressed in mammalian expression system at 1 uM; method in brief: as §1
[5] = molecular target: Cyclin-dependent kinase 7 (Homo sapiens) (UniProt P50613); test: Inhibition of human full length CDK7 expressed in mammalian expression system at 1 uM; method in brief: as §1
[6] = molecular target: CDK2/Cyclin A2 (Homo sapiens, UniProt P24941); test: Inhibition of C-terminal His6-tagged human full length CDK2/N-terminal GST-tagged human full length Cyclin A using histone H1 and [gamma-32P]-ATP incubated for 30 mins by phosphorimage based assay; type: protein-complex assay
[7] = system: Spiral organ of cochlea; test: Protection against cisplatin-induced toxicity in P3 mouse cochlear explants assessed as increase in outer hair cell count at 100 to 500 nM incubated for 24 hrs by phalloidin staining based confocal microscopy; type: functional, tissue-based
Method in brief: (§2)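 P3 FVB mouse cochleae were cultured on filters in DMEM with 1% FBS and 50 μg/mL ampicillin, 37 °C, 5% CO2, for 1 d. They were pretreated with compound 1 h, then given cisplatin 150 μM plus compound for 1 d. Fixed in 4% PFA, phalloidin-stained, confocal imaged. OHCs counted per 160 μm; medium-only = full protection, cisplatin-only = none.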

[8] = system: Spiral organ of cochlea; test: Protection against cisplatin-induced toxicity in P3 mouse cochlear explants assessed as increase in outer hair cell count at 150 nM incubated for 24 hrs by phalloidin staining based confocal microscopy; type: functional, tissue-based; method in brief: as §2

Glycogen synthase kinase-3 alpha (Homo sapiens), sequence (P49840 2-483 limits assumed): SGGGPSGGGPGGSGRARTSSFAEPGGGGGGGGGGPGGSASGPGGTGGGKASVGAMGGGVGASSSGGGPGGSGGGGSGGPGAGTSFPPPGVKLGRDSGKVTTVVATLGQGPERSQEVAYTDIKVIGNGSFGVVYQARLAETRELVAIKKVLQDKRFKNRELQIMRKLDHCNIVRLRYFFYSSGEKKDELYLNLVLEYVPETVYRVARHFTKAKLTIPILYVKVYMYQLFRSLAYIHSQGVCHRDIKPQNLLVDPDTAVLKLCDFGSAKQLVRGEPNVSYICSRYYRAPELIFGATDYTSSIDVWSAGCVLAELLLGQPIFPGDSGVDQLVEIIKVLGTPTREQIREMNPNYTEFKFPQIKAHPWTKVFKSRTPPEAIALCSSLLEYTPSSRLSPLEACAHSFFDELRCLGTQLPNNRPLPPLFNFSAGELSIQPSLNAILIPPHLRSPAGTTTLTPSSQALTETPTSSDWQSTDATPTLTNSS
Glycogen synthase kinase-3 beta (Homo sapiens), sequence (P49841 whole entry, looked up): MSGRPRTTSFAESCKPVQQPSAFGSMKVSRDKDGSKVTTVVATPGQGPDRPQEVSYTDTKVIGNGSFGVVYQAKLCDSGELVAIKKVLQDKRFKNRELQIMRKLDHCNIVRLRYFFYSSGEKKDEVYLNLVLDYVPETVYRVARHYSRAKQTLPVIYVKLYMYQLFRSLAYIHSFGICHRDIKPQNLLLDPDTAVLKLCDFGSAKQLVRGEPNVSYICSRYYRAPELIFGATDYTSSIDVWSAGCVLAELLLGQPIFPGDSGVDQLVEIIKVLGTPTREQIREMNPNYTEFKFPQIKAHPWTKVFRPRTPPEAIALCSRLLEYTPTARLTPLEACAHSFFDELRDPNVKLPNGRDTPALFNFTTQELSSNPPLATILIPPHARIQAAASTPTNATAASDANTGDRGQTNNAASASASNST
Cyclin-dependent kinase 7 (Homo sapiens), sequence (P50613 whole entry): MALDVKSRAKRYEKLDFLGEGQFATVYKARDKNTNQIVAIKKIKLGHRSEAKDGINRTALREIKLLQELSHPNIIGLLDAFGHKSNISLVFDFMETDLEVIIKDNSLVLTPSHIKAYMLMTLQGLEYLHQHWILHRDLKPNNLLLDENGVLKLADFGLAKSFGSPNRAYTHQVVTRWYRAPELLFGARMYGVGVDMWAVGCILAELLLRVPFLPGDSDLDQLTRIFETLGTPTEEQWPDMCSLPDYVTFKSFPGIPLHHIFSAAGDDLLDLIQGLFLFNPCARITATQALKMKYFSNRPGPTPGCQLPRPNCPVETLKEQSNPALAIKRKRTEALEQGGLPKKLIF

| Compound | pEC50 [2] | EC50 [2] | also measured |
| --- | --- | --- | --- |
| O=C1Cc2c([nH]c3ccc(Br)cc23)-c2ccccc2N1 [KENPAULLONE] | 6.46 | – | inhibition [1]: Active; pEC50 [3]: 6.82; inhibition [4]: Active; inhibition [5]: Active |
| CCn1cc(NC(=O)c2ccc(Cn3cc(Cl)cn3)cc2)c(C(=O)NC2CCCC2)n1 | 5.30 | – | pIC50 [6]: < 5.00 |
| Cc1[nH]nc(C(N)=O)c1NC(=O)c1cc(F)cc(Br)c1 | – | Not Active | – |
| Cn1ncc(NC(=O)c2ccccc2Cl)c1C(=O)N1CCCCC1 | – | Not Active | – |
| CCn1cc(NC(=O)c2ccc(Cl)cc2Cl)c(C(=O)Nc2ccccc2)n1 | 4.51 | – | pIC50 [6]: < 5.00 |
| Cc1nc(-c2ccnc(N)n2)cn1Cc1c(Cl)cccc1Cl | – | Not Active | – |
| CCn1cc(NC(=O)c2ccccc2Cl)c(C(=O)NCC(C)C)n1 | – | Not Active | – |
| O=C(Cc1ccccc1)Nc1c[nH]nc1C(=O)Nc1ccc(F)cc1 | < 4.49 | – | – |
| Cn1cc(NC(=O)c2ccc(Cl)cc2Cl)c(C(=O)NCCc2ccco2)n1 | – | Not Active | – |
| CNC(=O)c1nn(C)cc1NC(=O)c1ccccc1Cl | – | Not Active | – |
| COc1cccc(F)c1C(=O)Nc1c[nH]nc1C(=O)NC1CCNCC1 | < 4.43 | – | – |
| O=C(NC1CCNCC1)c1n[nH]cc1NC(=O)c1c(Cl)cccc1Cl | – | – | Activity [7]: inactive; inhibition [1]: Active; inhibition [4]: Active; inhibition [5]: Active |
| NS(=O)(=O)c1ccc(CCNc2nccc(-c3ccccn3)n2)cc1 | – | Not Active | – |
| Cc1[nH]nc(C(N)=O)c1NC(=O)C(C)NC(=O)c1ccc(Cl)cc1 (stereo unspecified) | – | Not Active | – |
| CN[C@@H]1CCN(C(=O)c2ccc(Nc3ncc(F)c(-c4cnc(C)n4C(C)C)n3)cc2)C1 | – | Not Active | – |
| O=C(NC1CCCCC1)c1n[nH]cc1NC(=O)c1c(F)cccc1F | < 4.56 | – | – |
| CCn1ccnc1CN(C)c1nccc(-c2ccc(C)nc2C)n1 | – | Not Active | – |
| CCCNC(=O)c1c(NC(=O)c2cc(S(=O)(=O)N3CCCC3)c(Cl)cc2Cl)cnn1C | – | Not Active | – |
| Cc1cc(Br)ccc1C(=O)Nc1c(C(N)=O)n[nH]c1C | – | Not Active | – |
| Cn1cc(NC(=O)c2c(Cl)cccc2Cl)c(C(=O)NC2CCN(C(=O)c3c(Cl)cccc3Cl)CC2)n1 | < 4.31 | – | pIC50 [6]: < 5.00 |
| N[C@H]1CC[C@H](NC(=O)c2n[nH]cc2NC(=O)c2c(F)cccc2F)CC1 | < 4.48 | – | – |
| O=C(Nc1ccc(F)cc1)c1n[nH]cc1NC(=O)c1c(F)cccc1F | – | – | Activity [8]: inactive |
| CCn1cc(NC(=O)c2ccc(COCC(F)(F)F)cc2)c(C(=O)NCC(C)C)n1 | 5.17 | – | pIC50 [6]: < 5.00 |
| CCC(Nc1nccc(-c2ccccn2)n1)c1ccc(S(C)(=O)=O)cc1 (stereo unspecified) | – | Not Active | – |
| Cc1ccc(-c2ccnc(NCC(C)n3nc(C)cc3C)n2)c(C)n1 (stereo unspecified) | – | Not Active | – |
